Measurements as given in ChEMBL document CHEMBL1153160, “Towards development of selective and reversible pyrazoline based MAO-inhibitors: Synthesis, biological evaluation and docking studies” (Bioorg Med Chem Lett, 2010).

How the values were obtained:
Format in all cases: tissue-based
[1] = molecular target: T1, Amine oxidase [flavin-containing] A (Rattus norvegicus, UniProt P21396); assay: Inhibition of MAO-A in rat liver homogenate by spectrophotometry-based Holt method
T1 sequence (P21396 whole entry): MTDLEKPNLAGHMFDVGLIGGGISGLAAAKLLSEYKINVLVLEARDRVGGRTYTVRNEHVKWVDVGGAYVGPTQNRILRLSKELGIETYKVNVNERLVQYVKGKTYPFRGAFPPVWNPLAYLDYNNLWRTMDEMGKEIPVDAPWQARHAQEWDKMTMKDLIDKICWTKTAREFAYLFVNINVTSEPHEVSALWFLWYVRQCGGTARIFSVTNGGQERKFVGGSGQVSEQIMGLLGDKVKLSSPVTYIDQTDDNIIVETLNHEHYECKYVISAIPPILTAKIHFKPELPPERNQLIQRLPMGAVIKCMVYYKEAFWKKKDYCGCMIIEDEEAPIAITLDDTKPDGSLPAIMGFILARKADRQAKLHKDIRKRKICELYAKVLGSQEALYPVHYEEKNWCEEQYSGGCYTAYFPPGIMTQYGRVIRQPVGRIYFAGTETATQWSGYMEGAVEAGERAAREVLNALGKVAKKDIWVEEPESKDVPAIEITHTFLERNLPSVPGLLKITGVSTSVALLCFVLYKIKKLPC

[2] = molecular target: T2, Amine oxidase [flavin-containing] B (Rattus norvegicus, UniProt P19643); assay: Inhibition of MAO-B in rat liver homogenate by spectrophotometry-based Holt method
T2 sequence (P19643 whole entry): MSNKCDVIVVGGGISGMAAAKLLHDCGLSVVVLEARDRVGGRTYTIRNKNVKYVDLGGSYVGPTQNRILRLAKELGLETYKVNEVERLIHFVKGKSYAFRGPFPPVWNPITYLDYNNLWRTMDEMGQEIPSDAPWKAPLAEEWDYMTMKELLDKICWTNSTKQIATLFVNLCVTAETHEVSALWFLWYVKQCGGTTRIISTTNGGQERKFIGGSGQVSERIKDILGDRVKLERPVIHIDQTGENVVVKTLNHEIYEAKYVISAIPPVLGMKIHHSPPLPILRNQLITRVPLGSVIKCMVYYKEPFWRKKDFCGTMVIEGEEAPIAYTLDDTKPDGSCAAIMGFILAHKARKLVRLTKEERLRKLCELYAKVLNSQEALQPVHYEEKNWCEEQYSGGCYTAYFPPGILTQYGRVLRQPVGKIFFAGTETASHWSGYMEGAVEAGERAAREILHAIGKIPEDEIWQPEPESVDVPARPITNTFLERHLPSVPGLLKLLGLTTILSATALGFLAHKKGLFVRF

Rattus norvegicus = species: Rattus norvegicus; assay: Selectivity ratio of Ki for MAO-A in rat liver homogenate to Ki for MAO-B in rat liver homogenate
How it was run: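 Rat liver MAO; isoform isolated by blocking the other with pargyline or clorgyline. p-Tyramine substrate (2.5 mM for MAO-B). Inhibitor (DMSO) pre-incubated with homogenate 60 min, 37 °C. Holt coupled assay (vanillinic acid, 4-aminoantipyrine, peroxidase; potassium phosphate pH 7.6) read at 498 nm, 37 °C, 60 min. Ki from kinetics, mean of three experiments; index = Ki(MAO-A)/Ki(MAO-B).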

Row | SMILES | Ki [1] [µM] | Ki [2] [µM] | Ratio Ki (Rattus norvegicus)
1 | Cc1ccc(S(=O)(=O)N2N=C(c3ccccc3O)CC2c2ccc(O)cc2)cc1 (stereo not given) | 0.6 | – | –
2 | O=S(=O)(c1ccccc1)N1N=C(c2ccccc2O)CC1c1ccc(O)cc1 (stereo not given) | 0.68 | 700 | –
3 | O=S(=O)(c1ccccc1)N1N=C(c2ccccc2O)CC1c1ccccc1O (stereo not given) | 0.91 | 1550 | –
4 | N=C(NO)N1N=C(c2ccccc2O)CC1c1ccccc1O (stereo not given) | 15.7 | 96.8 | –
5 | Cc1ccc(S(=O)(=O)N2N=C(c3ccccc3O)CC2c2ccccc2O)cc1 (stereo not given) | 0.36 | 620 | –
6 | N=C(NO)N1N=C(c2ccccc2O)CC1c1ccc(O)cc1 (stereo not given) | 10.6 | 210 | –
7 | Oc1ccccc1C1=NNC(c2ccccc2O)C1 (stereo not given) | 3.7 | 0.78 | 4.74
8 | Oc1ccc(C2CC(c3ccccc3O)=NN2)cc1 (stereo not given) | 3.9 | 0.6 | 6.49
9 | O=C(c1ccccc1)N1N=C(c2ccccc2O)CC1c1ccc(O)cc1 (stereo not given) | 5.77 | 20300 | –
10 | O=C(c1ccccc1)N1N=C(c2ccccc2O)CC1c1ccccc1O (stereo not given) | 0.8 | – | –
